Shown are actives, neighbours in structure and some others; about 3.2% of the full set was active somewhere.
UBC13 polyUb = human UBC13 polyubiquitination inhibition | actives 0.47% (n = 330,000) | inhibition, % at 20 µM | UBC13 polyubiquitin chain formation, TR-FRET; in the data active means inhibition above about 45%, passing the limit was not always enough
DSG3 Ab inh = blocks pemphigus antibody binding to human desmoglein-3; DSG3-coupled beads, scFv-anti-DSG3-GFP binding, flow cytometry; active compounds read low; binding (percent of control), % at 10 µM; actives 0.48% (n = 310,000); P32926;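 active means binding more than 3 SD below its plate's average and above zero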;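 further: hits lower antibody fragment binding to DSG3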
Target sequence (P32926 whole entry, looked up, the tested form may be a part): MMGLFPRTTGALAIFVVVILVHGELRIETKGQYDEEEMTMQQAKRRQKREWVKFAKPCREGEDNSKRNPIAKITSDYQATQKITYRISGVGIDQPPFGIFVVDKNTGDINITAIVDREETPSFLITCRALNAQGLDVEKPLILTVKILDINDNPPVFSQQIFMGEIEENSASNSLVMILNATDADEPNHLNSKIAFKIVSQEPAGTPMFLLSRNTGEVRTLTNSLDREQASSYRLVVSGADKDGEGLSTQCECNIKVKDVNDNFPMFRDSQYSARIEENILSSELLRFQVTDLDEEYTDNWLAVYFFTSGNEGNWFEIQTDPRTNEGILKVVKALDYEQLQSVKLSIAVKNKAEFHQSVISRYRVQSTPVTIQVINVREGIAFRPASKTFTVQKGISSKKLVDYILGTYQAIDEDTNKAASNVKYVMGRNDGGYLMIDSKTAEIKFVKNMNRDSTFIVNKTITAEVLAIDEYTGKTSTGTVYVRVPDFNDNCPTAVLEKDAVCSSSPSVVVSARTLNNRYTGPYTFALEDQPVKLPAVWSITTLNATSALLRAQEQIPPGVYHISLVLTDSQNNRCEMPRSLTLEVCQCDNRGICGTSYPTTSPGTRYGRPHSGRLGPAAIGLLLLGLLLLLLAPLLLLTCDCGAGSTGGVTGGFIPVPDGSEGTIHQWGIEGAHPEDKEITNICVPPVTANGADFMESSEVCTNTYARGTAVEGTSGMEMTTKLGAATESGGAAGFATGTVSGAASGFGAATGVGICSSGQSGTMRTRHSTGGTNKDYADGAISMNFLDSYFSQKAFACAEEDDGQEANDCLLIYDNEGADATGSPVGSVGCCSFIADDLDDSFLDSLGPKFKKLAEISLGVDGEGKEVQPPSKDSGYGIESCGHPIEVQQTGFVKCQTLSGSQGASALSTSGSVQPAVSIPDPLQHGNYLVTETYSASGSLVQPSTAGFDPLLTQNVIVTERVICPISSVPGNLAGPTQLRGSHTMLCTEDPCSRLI
Apaf-1 inh = human Apaf-1 inhibition | reconstituted apoptosome caspase-3 activity, DEVD-Rh110 fluorescence | inhibition, % at 20 µM | actives 0.71% (n = 330,000); active means inhibition of at least 40% at 20 µM
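System: reconstituted apoptosome with Apaf-1, cytochrome c, caspase-9, procaspase-3, dATP; Signal: Rh110 fluorescence intensity; Schedule: 30 min compound preincubation, 50 min activation, room temperature; Reagent: cytochrome c trigger plus (Z-DEVD)2-Rh110 caspase-3 substrate.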
MEKK2 WT-MEK5 = raises or lowers MEK5 binding to wildtype human MEKK2 PB1 domain; Q9Y2U5; bead flow cytometry, Alexa488-MEK5 binding to MEKK2 WT; actives lie on both sides; binding response (% of control), % at 10 µM; actives 1.1% (n = 290,000); AID 1531; in the data active means binding response below about 67% or above about 130%
MEKK2mut PB1 HTS = signal of MEK5 binding to mutant human MEKK2 PB1 domain | bead flow cytometry, Alexa488-MEK5 binding to MEKK2 mutant | percent response, % at 10 µM | actives 0.35% (n = 290,000) | AID 1530; in the data active means percent response above about 24%, passing the limit was not always enough
MEKK3 PB1 HTS = raises or lowers MEK5 binding to the human MEKK3 PB1 domain; binding response (% of control), % at 10 µM; bead-based flow cytometry, Alexa488-MEK5 binding to MEKK3; actives lie on both sides; 0 = blocked by unlabeled MEK5, 100 = vehicle; actives 1.4% (n = 290,000);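 active means binding response more than 3 SD above or below the average of its plate-row segment, actives on both sides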;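 further: Alexa488 bead fluorescence after subtracting the streptavidin-only scavenger bead signal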
A number is an active result; . = inactive; / = no result given; [ ] = another dose, or the depositor's remark.

SMILES	UBC13 polyUb	DSG3 Ab inh	Apaf-1 inh	MEKK2 WT-MEK5	MEKK2mut PB1 HTS	MEKK3 PB1 HTS
Oc1ccc(Cl)cc1CNc1cnc2ccccc2c1	.	.	.	.	.	.
Cc1ccc2c(c1)C(=O)N(CCCCO)C2=O	.	69.4	.	.	.	.
COc1ccc(/C=C2\Sc3ccc(C(=O)NCCN4CCCCCC4)cc3N(C)C2=O)cc1	.	.	.	203	54	.
CC(C)Cc1cc(C(=O)Nc2cc(Cl)ccc2Cl)no1	.	-39	.	/	/	/
Cc1c(C)n(C)c2ccc(C(=O)NCCCN3CCN(c4ccccc4F)CC3)cc12	.	.	.	158	.	.
CN(CC(=O)Nc1cccc(S(=O)(=O)N(C)c2ccccc2)c1)Cc1cccs1	/	.	/	/	/	/
Cc1ccsc1C(=O)OCC(=O)NCc1ccc2c(c1)OCO2	.	52	.	.	.	.
CC(=O)Nc1cc(=O)c2cccnc2[nH]1	/	73	/	/	/	/
CC(C)(C)NCC(O)c1cc(O)cc(O)c1 (stereo not drawn)	/	45.0	/	.	.	.
O=C(NCc1cccnc1)Nc1ccc(Cl)cc1	.	.	.	.	.	.
CCOc1ccc(C(=O)NC(C(=O)N2CCC2)C(C)C)cc1 (stereo not drawn)	.	.	.	/	/	/
O=C(Cn1c2ccccc2c2nc3n(c(=O)c21)CCS3)Nc1ccccc1C(F)(F)F	.	92.8	.	.	.	.
O=C(N1CCN(c2ccccc2F)CC1)C12CC3CC(CC(C3)C1)C2	.	/	.	.	.	.
O=C(O)CCN1C(=O)/C(=C2\C(=O)N(Cc3ccccc3Cl)c3ccccc32)SC1=S	.	.	.	.	.	.
CCOC(=O)CCN(C(=O)Nc1ccccc1)C1CCCCC1	/	.	/	/	/	/
Cc1ccc(NC2=CC(=O)C(=O)c3ccccc32)c(C)c1	.	.	87	/	/	/
O=C(Nc1ccccc1O)c1ccc(NC(=O)C2CC2)cc1	.	.	.	.	.	.
Cc1cc(C)n2nc(C(=O)OCC(=O)Nc3cc(S(=O)(=O)N4CCOCC4)ccc3Cl)nc2n1	/	.	/	/	/	/
C#CCOCCOCCOCCNc1nc(N2CCN(C(=O)CCCCCCCCCCNC(=O)[C@H](CCCCN)n3cc(C[C@@H](C)CC)nn3)CC2)nc(N2CCN(C(=O)CCCCCCCCCCNC(=O)[C@H](CCCCN)n3cc(C[C@@H](C)CC)nn3)CC2)n1	/	.	/	/	/	/
COc1ccc(CCNC(=O)c2ccccc2)cc1	.	65	.	.	.	.
Cc1oc(-c2ccccc2F)nc1CS(=O)CC(=O)NCc1ccc(Cl)cc1 (stereo not drawn)	.	-11.9	.	.	.	.
O=C(CSc1n[nH]c(-c2ccco2)n1)Nc1ccccc1Cl	.	43	.	.	.	.
c1ccc(-c2cn3nc(-c4ccccc4)cnc3n2)cc1	/	.	/	.	.	.
COc1cc(/C=N/NC(=O)c2ccccn2)ccc1OC(=O)c1cccs1	.	.	.	.	.	.
COc1ccccc1N1CN(S(=O)(=O)c2ccc(C)cc2)c2nc3ccccc3nc21	.	.	.	/	/	/
SMILES	UBC13 polyUb	DSG3 Ab inh	Apaf-1 inh	MEKK2 WT-MEK5	MEKK2mut PB1 HTS	MEKK3 PB1 HTS
Nc1[nH]n(-c2ccccc2)c(=O)c1N=Nc1ccc2c(c1)OCO2	.	.	.	.	.	.
CNc1ccccc1C(C)(C)c1cc(-c2cccc(Br)c2)no1	.	.	.	9.0	.	.
CN(C)CCN(C(=O)C1CCN(S(=O)(=O)c2cccs2)CC1)c1nc2c(F)cccc2s1	.	.	.	/	/	/
Cc1cc2oc(=O)cc(-c3ccccc3)c2c(C)c1-c1ccc(F)c(Cl)c1	/	74.1	.	/	/	/
CCOC(=O)c1sc2nc3c(SCCC(=O)O)cc(C(=O)c4cc(OC)ccc4O)cn3c(=O)c2c1C	/	55	/	.	.	.
CCCN(C(=O)CCNC(=O)Cn1cnc2ccccc2c1=O)c1cccc(Cl)c1	.	.	.	.	.	.

Source: PubChem
